Source: paper PMC10468838 (ACS Omega, 2023)
≈ marks a conversion by molar mass, not a printed value. Like-named read-outs stand apart in the source and are kept apart here.

Tests used:
[1] = tested on: HT29 colon cancer cells; experiment: MTT assay, HT29 cells; assay type: cell-based, human; details: for IC50: read-out: IC50 (μM) HT29
Procedure, shortened: (§1)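 HT29, H1975, A549, MCF-7 and normal colon epithelial CCD841 cells were seeded at 5×10^5 cells/mL and grown 24 h. They were exposed to test compound at 0.5, 1.0, 2.0, 5.0 or 12.5 μM in DMEM for 24 h, then cultured a further 72 h. MTT (5 mg/mL solution) was added for 4 h at 37 °C and the formazan dissolved in DMSO. A490 was read. IC50 is given as mean ± s.d., n = 3.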

[2] = tested on: A549 lung cancer cells; experiment: MTT assay, A549 cells; assay type: cell-based; details: Homo sapiens, A549, 72 h, read-out: IC50 (μM) A549
Procedure, shortened: as §1

[3] = tested on: H1975 lung adenocarcinoma cells; experiment: MTT assay, H1975 cells; assay type: cell-based; details: Homo sapiens, NCI-H1975, 72 h, read-out: IC50 (μM) H1975
Procedure, shortened: as §1

[4] = tested on: MCF-7 breast cancer cells; experiment: MTT assay, MCF-7 cells; assay type: cell-based; details: Homo sapiens, MCF7, 72 h, read-out: IC50 (μM) MCF-7
Procedure, shortened: as §1

[5] = logP by UV method; assay type: physicochemical
[6] = Water solubility by UV method; assay type: physicochemical; details: thermodynamic from solid
Procedure, shortened: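 For a UV calibration curve, absorbance was measured at five concentrations of each compound in methanol/water (1:1, v/v). Excess solid compound was left standing in water for 2 h, then filtered. Absorbance of the filtrate was read and converted to concentration using the curve, giving water solubility.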

[7] = tested on: HT29, H1975, A549 and MCF-7 cancer cells; experiment: MTT assay, summary over the four cancer cell lines; assay type: cell-based, human; details: for IC50: Homo sapiens, read-out: IC50 against the four cancer cell lines
Procedure, shortened: as §1

[8] = tested on: ROS levels in HT29 cells; experiment: Intracellular ROS detection with DCFH-DA probe; assay type: cell-based, human; details: 12 h, CO 5.0 μM, 8h 1.0 or 5.0 μM
Procedure, shortened: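 HT29 cells (about 1×10^4 per well) were exposed to test compound at 1.0 or 5.0 μM for 12 h, with the parent reference at 5.0 μM. DCFH-DA (10 μM) was added for 30 min. DCF green fluorescence (λex 488 nm, λem 500–550 nm) was imaged by confocal microscopy. Results are mean ± SD of three separate assays.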

[9] = tested on: HT29 cells; experiment: Apoptosis assay, annexin V-FITC/PI flow cytometry; assay type: cell-based, human
Procedure, shortened: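 HT29 cells were seeded at 2×10^4 cells per well and left overnight. They were treated with test compound at 1.0 or 5.0 μM (parent reference 5.0 μM) for 24 h, then kept another 72 h. Cells were harvested, washed in PBS and stained with annexin V-FITC/PI. Early plus late apoptotic cells were counted by flow cytometry. Results are mean ± SD of three separate assays.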

[10] = tested on: H2AX in HT29 cells; experiment: Western blot, H2AX; assay type: cell-based, human; details: Western blotting
Procedure, shortened: (§2)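 HT29 cells were cultured for 4 h in medium containing test compound at 1.0 or 5.0 μM, with the parent reference at 5.0 μM. Lysis was in RIPA buffer with protease and phosphatase inhibitors, 30 min on ice. Protein was quantified by BCA, and equal amounts were run on SDS-PAGE and transferred to PVDF. Band levels were expressed relative to β-actin.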

[11] = tested on: human normal colon epithelial cells (CCD841); experiment: MTT assay, normal CCD841 cells; assay type: cell-based
Procedure, shortened: as §1

[12] = tested on: MMP of HT29 cells; experiment: Mitochondrial membrane potential with JC-1 dye; assay type: cell-based, human; details: 8h 5 μM
[13] = tested on: cleaved-caspase 3 in HT29 cells; experiment: Western blot, cleaved-caspase 3; assay type: cell-based, human; details: 1.0 and 5.0 μM, Western blotting
Procedure, shortened: as §2

[14] = tested on: Bcl-2 in HT29 cells; experiment: Western blot, Bcl-2; assay type: cell-based, human; details: 1.0 and 5.0 μM, Western blotting
[15] = tested on: GPX4 in HT29 cells; experiment: Western blot, GPX4; assay type: cell-based, human; details: 1.0 or 5.0 μM, compared with CO
Procedure, shortened: as §2

[16] = tested on: GSH level in HT29 cells; experiment: GSH level assay; assay type: cell-based, human; details: 24 h, 1.0 or 5.0 μM, compared with CO
Procedure, shortened: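 HT29 cells were exposed for 24 h to test compound at 1.0 or 5.0 μM, with the parent reference at 5.0 μM. Cells were harvested and counted. Glutathione was measured with a QuantiChrome glutathione assay kit. Results are mean ± SD, n = 3.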

[17] = tested on: malondialdehyde (MDA) in HT29 cells; experiment: Lipid peroxidation; assay type: cell-based, human; details: compared with CO
Procedure, shortened: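 HT29 cells were pretreated with or without ferrostatin-1 (1.0 μM) for 4 h. They were then exposed to test compound at 1.0 or 5.0 μM, with the parent reference at 5.0 μM. Lipid peroxidation was quantified as malondialdehyde with an MDA assay kit. Results are mean ± SD, n = 3.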

SMILES | IC50 ([1]; Homo sapiens, HT-29, 72 h) | IC50 [2] | IC50 [3] | IC50 [4] | logP [5] | solubility at 2 h [6] | other results
CN(C)CCCNC(=O)c1cc2c3ccccc3n3c(=O)ccc(n1)c23 [8c, N-(3-(Dimethylamino)propyl)-6-oxo-6H-indolo[3,2,1-de][1,5]naphthyridine-2-carboxamide] | 4.1 ± 0.3 µM | 4.8 ± 0.4 µM | 7.7 ± 0.8 µM | 4.6 ± 0.5 µM |  |  | 
NC1CCC(NC(=O)c2cc3c4ccccc4n4c(=O)ccc(n2)c34)CC1 (stereo not drawn) [8j, N-(4-Aminocyclohexyl)-6-oxo-6H-indolo[3,2,1-de][1,5]naphthyridine-2-carboxamide] |  | 3.5 ± 0.4 µM |  | 5.9 ± 0.5 µM |  |  | 
CN1CCN(C2CCN(c3ccc(NC(=O)c4cc5c6ccccc6n6c(=O)ccc(n4)c56)cc3)CC2)CC1 [8l, N-(4-(4-(4-Methylpiperazin-1-yl)piperidin-1-yl)phenyl)-6-oxo-6H-indolo[3,2,1-de][1,5]naphthyridine-2-carboxamide] | > 10 µM | > 10 µM | > 10 µM | > 10 µM |  |  | 
O=c1ccc2nccc3c4ccccc4n1c23 [CO, Canthin-6-one, reference compound] | 8.6 ± 0.7 µM | 7.6 ± 0.6 µM | 10.7 ± 1.2 µM | 8.9 ± 0.9 µM | 1.87 | 16.1 ± 1 µg/mL (≈ 73.1 µM) | IC50 [7]: 7.6 to 10.7 µM; intracellular ROS level (DCFH-DA fluorescence) [8]: weak fluorescence signal; percentage of apoptotic cells (early + late) ([9]; 5.0 μM): 22.68%; increase of H2AX expression ([10]; 5.0 μM): approximately 1.3 fold
CN1CCN(CCNC(=O)c2cc3c4ccccc4n4c(=O)ccc(n2)c34)CC1 [8h, N-(2-(4-Methylpiperazin-1-yl)ethyl)-6-oxo-6H-indolo[3,2,1-de][1,5] naphthyridine-2-carboxamide] | 1 ± 0.1 µM | 1.3 ± 0.1 µM | 1.9 ± 0.3 µM | 1.7 ± 0.2 µM | 1.19 | 70.5 ± 3.6 µg/mL (≈ 181 µM) | fold lower IC50 than CO against HT29 cells ([1]; HT29 cells, vs CO): 8.6 fold; IC50 ([11]; Homo sapiens, CCD-841, read-out: IC50 in normal cell line CCD841): 17.1 ± 2.5 µM; fold less cytotoxicity in CCD841 than in HT29 cells ([11]; IC50 CCD841 vs IC50 HT29): 17 fold; IC50 [7]: 1 to 1.9 µM; fold higher cytotoxicity than CO against the four cancer cells ([7]; vs CO, four cancer cell lines): 5–9 fold; intracellular ROS level (DCFH-DA fluorescence) [8]: Intense green fluorescence; MMP (JC-1 red/green fluorescence) [12]: intracellular red fluorescence almost disappeared; percentage of apoptotic cells (early + late) ([9]; 1.0 μM): 31.55%; percentage of apoptotic cells (early + late) ([9]; 5.0 μM): 45.14%; cleaved-caspase 3 level [13]: remarkably led to cleavage of caspase-3; Bcl-2 expression [14]: reduced the expression of antiapoptotic Bcl-2 protein in a dose-dependent manner; increase of H2AX expression ([10]; 1.0 μM): 2.4 fold; increase of H2AX expression ([10]; 5.0 μM): 3.2 fold; GPX4 expression [15]: markedly reduced; GSH level [16]: markedly reduced; level of malondialdehyde (MDA), lipid peroxidation [17]: increased the level of malondialdehyde
CN(C)CCNC(=O)c1cc2c3ccccc3n3c(=O)ccc(n1)c23 [8b, N-(2-(Dimethylamino)ethyl)-6-oxo-6H-indolo[3,2,1-de][1,5]naphthyridine-2-carboxamide] | 2.9 ± 0.4 µM | 3.2 ± 0.2 µM | 7.5 ± 0.6 µM | 3.8 ± 0.3 µM |  |  | 
CCN(CC)CCCC(C)NC(=O)c1cc2c3ccccc3n3c(=O)ccc(n1)c23 (stereo not drawn) [8k, N-(5-(Diethylamino)pentan-2-yl)-6-oxo-6H-indolo[3,2,1-de][1,5]naphthyridine-2-carboxamide] | 4.3 ± 0.5 µM |  | 5.5 ± 0.7 µM | 3.8 ± 0.3 µM |  |  | 
CCN(CC)CCNC(=O)c1cc2c3ccccc3n3c(=O)ccc(n1)c23 [8a, N-(2-(Diethylamino)ethyl)-6-oxo-6H-indolo[3,2,1-de][1,5]naphthyridine-2-carboxamide] | 2.2 ± 0.3 µM | 3.8 ± 0.5 µM |  | 4.7 ± 0.4 µM |  |  | 
COc1cccc2c1C(=O)c1c(O)c3c(c(O)c1C2=O)C[C@@](O)(C(=O)CO)C[C@@H]3O[C@H]1C[C@H](N)[C@H](O)[C@H](C)O1 [ADM, reference compound] |  |  |  |  |  |  | IC50 ([1]; HT29 cells, MTT, incubated for 72 h, mean ± s.d., n = 3): 2.6 ± 0.4 µM

The next lines start with results.

IC50 ([1]; Homo sapiens, HT-29, 72 h) | IC50 [2] | IC50 [3] | IC50 [4] | logP [5] | solubility at 2 h [6] | SMILES | other results
2.6 ± 0.2 µM | 4.2 ± 0.3 µM |  |  |  |  | O=C(NCCNCCO)c1cc2c3ccccc3n3c(=O)ccc(n1)c23 [8d, N-(2-((2-Hydroxyethyl)amino)ethyl)-6-oxo-6H-indolo[3,2,1-de][1,5] naphthyridine-2-carboxamide] | 
2.3 ± 0.3 µM | 3.4 ± 0.3 µM | 3 ± 0.4 µM | 4.6 ± 0.5 µM | 1.38 | 60.4 ± 5.4 µg/mL (≈ 168 µM) | CN1CCC(NC(=O)c2cc3c4ccccc4n4c(=O)ccc(n2)c34)CC1 [8i, N-(1-Methylpiperidin-4-yl)-6-oxo-6H-indolo[3,2,1-de][1,5]naphthyridine-2-carboxamide] | 
1.7 ± 0.3 µM | 2 ± 0.1 µM | 1.6 ± 0.1 µM | 2.4 ± 0.2 µM | 2.17 | 41.3 ± 4.5 µg/mL (≈ 110 µM) | O=C(NCCN1CCCCC1)c1cc2c3ccccc3n3c(=O)ccc(n1)c23 [8f, 6-Oxo-N-(2-(piperidin-1-yl)ethyl)-6H-indolo[3,2,1-de][1,5]naphthyridine-2-carboxamide] | 
 | 2.1 ± 0.3 µM |  | 4.5 ± 0.6 µM |  |  | O=C(NCCN1CCCC1)c1cc2c3ccccc3n3c(=O)ccc(n1)c23 [8e, 6-Oxo-N-(2-(pyrrolidin-1-yl)ethyl)-6H-indolo[3,2,1-de][1,5]naphthyridine-2-carboxamide] | 
